The values below come from paper PMC11295983 (ESMO Open, 2024).

One series relates to advanced malignancies. The conditions noted are these: monotherapy, cited from earlier work.
In series [1] the test system is patients with advanced malignancies. The note with it: monotherapy, parts 1 and 2; cited from earlier work.
The next series has as its system pFGFR2α. The conditions noted are these: based on in vivo experiments; no reference given; cited from earlier work.
The target of the next series is phosphorylated FGFR2α (Homo sapiens, UniProt P21802). Format: cell-based. Put shortly:
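Patients take oral pemigatinib once daily on 21-day cycles, continuous or intermittent, with combination therapy (e.g. i.v. docetaxel 75 mg/m² q3w, i.v. pembrolizumab 200 mg q3w). Steady-state trough is cycle 1 day 14, 0-24 h. Values are mean (SE) inhibition.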

Series [2] concerns patients with advanced solid tumor malignancies. Nature of the series: Safety and tolerability. Type of series: in vivo, human. Put shortly: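 Patients are ≥18 years with solid tumors that progressed after ≥1 prior line. They self-administer oral pemigatinib 9, 13.5 or 20 mg q.d. on 21-day cycles, continuous or intermittent, combined with chemotherapy, trastuzumab or anti-PD-1 antibody until progression or toxicity. Interruption and dose adjustment are allowed. AE frequency, duration and severity are summarized descriptively for patients receiving ≥1 dose.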

The test system of the next series is advanced solid tumors. As to the kind of experiment: Investigator-assessed tumor response per RECIST v1.1, FIGHT-101 part 3. Format: in vivo, human.
Where [3] appears, read: both the 9-mg and 13.5-mg doses of pemigatinib.

Read-outs that look alike come from different tables or passages of the source.

Chain of phosphorylated FGFR2α (P21802 431-767 limits assumed): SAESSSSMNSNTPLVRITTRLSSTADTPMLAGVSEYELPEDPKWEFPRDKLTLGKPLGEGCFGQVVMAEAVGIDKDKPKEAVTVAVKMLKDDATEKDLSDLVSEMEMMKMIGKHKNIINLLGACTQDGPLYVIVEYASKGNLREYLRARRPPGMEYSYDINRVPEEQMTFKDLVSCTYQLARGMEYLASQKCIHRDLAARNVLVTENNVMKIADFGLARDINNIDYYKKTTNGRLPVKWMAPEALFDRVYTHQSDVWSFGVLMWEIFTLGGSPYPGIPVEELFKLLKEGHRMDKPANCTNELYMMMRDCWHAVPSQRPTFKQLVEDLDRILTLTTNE

Regarding `CCN1C(=O)N(c2c(F)c(OC)cc(OC)c2F)Cc2cnc3[nH]c(CN4CCOCC4)cc3c21` [pemigatinib], the “Patients with partial responses (PRs)” value in the series with advanced malignancies (128 patients in parts 1 or 2) is recorded as 9.4%. In addition, in the series with advanced malignancies (parts 1 or 2), the “ORR among patients with FGFR mutations” value is listed as 23.1% and the “ORR among patients with FGFR rearrangements” value is 25.0%. Also, in series [1], the “Alopecia, patients” value is recorded as 31.3%; the “Diarrhea, patients” value is 32.0%; the “Dose reductions, patients” value was 4.6%; the “Dry mouth, patients” value is 38.3%. In series [1], the “Fatigue, patients” value is recorded as 39.1%; the “Hyperphosphatemia, patients” value is 75.0%; the “Patients who discontinued pemigatinib because of TEAEs” value is reported as 10.2%; the “Pemigatinib interruption used to manage TEAEs, patients” value is 51.6%. For the same compound, the “Stomatitis, patients” value in series [1] was 34.4%. For the same compound, in the series with pFGFR2α, the IC50 – broadly, the midpoint of a concentration-inhibition curve – is 22.6 nM.
pemigatinib + docetaxel [Pemi/doc]: the “Inhibition of FGFR2α phosphorylation at trough of steady state” value (shortened to “Inhibition of FGFR2α phosphorylation”) on phosphorylated FGFR2α (setting [3]) is on record as “exceeded 50%”. Also, in series [2] (pemigatinib 13.5 mg ID), the “Alopecia (TEAE)” value is given as 3 (42.9) n (%), the “Anemia (TEAE)” value is 4 (57.1) n (%), the “Constipation (TEAE)” value is reported as 3 (42.9) n (%) and the “Dehydration (TEAE)” value is 5 (71.4) n (%). Also, in series [2] (pemigatinib 13.5 mg ID), the “Diarrhea (TEAE)” value is on record as 6 (85.7) n (%); the “Diarrhea TEAE, patients” value was 85.7%; the “Dose interruptions because of TEAEs, patients” value (shortened to “Dose interruptions because”) is listed as 42.9%; the “Dysgeusia (TEAE)” value is listed as 3 (42.9) n (%). Further, in series [2] (pemigatinib 13.5 mg ID), the “Fatigue (TEAE)” value is recorded as 6 (85.7) n (%); the “Fatigue TEAE, patients” value turned out to be 85.7%; the “Hyperphosphatemia (TEAE)” value is on record as 6 (85.7) n (%); the “Hyperphosphatemia TEAE, patients” value amounted to 85.7%. Also, in series [2] (pemigatinib 13.5 mg ID), the “Nausea (TEAE)” value is on record as 4 (57.1) n (%); the “Neutropenia (TEAE)” value is reported as 3 (42.9) n (%); the “Stomatitis TEAE, patients” value amounted to 28.6%; the “TEAEs related to the combination partner, patients” value (from here on “TEAEs related”) is reported as 71.4%. Also, in series [2] (pemigatinib 13.5 mg ID), the “Taste disorder (TEAE)” value was 3 (42.9) n (%), the “Vomiting (TEAE)” value is listed as 3 (42.9) n (%) and the “Weight decreased (TEAE)” value is reported as 3 (42.9) n (%). Besides, the “ORR (95% CI)” value in the series with advanced solid tumors (pemigatinib 13.5 mg ID) is recorded as 14.3%. In the series with advanced solid tumors (urothelial tract/bladder cancer, FGF10 amplification), the “DOR, individual responder” value was found to be 12.5 months.
As for “pemigatinib + gemcitabine + cisplatin [Pemi/gem/cis]”, the “Inhibition of FGFR2α phosphorylation” value on phosphorylated FGFR2α (pemigatinib 13.5 mg ID) is on record as 31%. In series [2] (Total (all pemigatinib doses)), the “Alanine aminotransferase increased (TEAE)” value was 4 (50.0) n (%); the “Alopecia TEAE, patients” value is reported as 12.5%; the “Anemia (TEAE)” value is 8 (100.0) n (%); the “Aspartate aminotransferase increased (TEAE)” value was 4 (50.0) n (%). Also, in series [2] (Total (all pemigatinib doses)), the “Blood creatinine increased (TEAE)” value is 5 (62.5) n (%), the “Constipation (TEAE)” value is 5 (62.5) n (%), the “Dehydration (TEAE)” value was 3 (37.5) n (%) and the “Diarrhea (TEAE)” value is 4 (50.0) n (%). For the same compound, in series [2] (Total (all pemigatinib doses)), the “Dizziness (TEAE)” value is on record as 3 (37.5) n (%); the “Dose interruptions because” value came out at 87.5%; the “Dose reductions because of TEAEs, patients” value is 12.5%; the “Dry mouth (TEAE)” value is 3 (37.5) n (%). For the same compound, in series [2] (Total (all pemigatinib doses)), the “Fatigue (TEAE)” value is listed as 5 (62.5) n (%); the “Hyperphosphatemia (TEAE)” value is recorded as 4 (50.0) n (%); the “Hyperphosphatemia TEAE, patients” value stood at 50.0%; the “Hypokalemia (TEAE)” value was 3 (37.5) n (%). Moreover, in series [2] (Total (all pemigatinib doses)), the “Hyponatremia (TEAE)” value was 4 (50.0) n (%); the “Nausea (TEAE)” value was 5 (62.5) n (%); the “Neutropenia (TEAE)” value was 4 (50.0) n (%); the “Pemigatinib-related TEAEs, patients” value amounted to 87.5%. Further, in series [2] (Total (all pemigatinib doses)), the “Stomatitis (TEAE)” value is 3 (37.5) n (%); the “TEAEs related” value is recorded as 100.0%; the “Thrombocytopenia (TEAE)” value is 5 (62.5) n (%); the “Vomiting (TEAE)” value was 3 (37.5) n (%). Further, the “White blood cell count decreased (TEAE)” value in series [2] (Total (all pemigatinib doses)) is on record as 4 (50.0) n (%). Moreover, the “Anemia TEAE, patients” value in series [2] (pemigatinib 13.5 mg ID) came out at 100.0%. The “ORR (95% CI)” value in the series on advanced solid tumors (Total (all pemigatinib doses)) is 37.5%. Also, the “DOR, individual responder” value in the series on advanced solid tumors (pemigatinib 13.5 mg ID, anal cancer, no detectable FGF/FGFR alterations) worked out at 5.8 months. The “DOR, individual responder” value in the series with advanced solid tumors (pemigatinib 13.5 mg ID, ovarian cancer, no detectable FGF/FGFR alterations) was 6.6 months.
For the compound “pemigatinib + pembrolizumab [Pemi/pembro]”, the “Inhibition of FGFR2α phosphorylation” value on phosphorylated FGFR2α (setting [3]) is recorded as “exceeded 50%”. In series [2] (Total (all pemigatinib doses)), the “Alanine aminotransferase increased (TEAE)” value is reported as 8 (30.8) n (%), the “Alopecia (TEAE)” value is listed as 11 (42.3) n (%), the “Anemia (TEAE)” value is 12 (46.2) n (%) and the “Aspartate aminotransferase increased (TEAE)” value is 8 (30.8) n (%). In series [2] (Total (all pemigatinib doses)), the “Decreased appetite (TEAE)” value is given as 11 (42.3) n (%); the “Diarrhea (TEAE)” value is reported as 12 (46.2) n (%); the “Dose interruptions because” value turned out to be 57.7%; the “Dose reductions because of TEAEs, patients” value came out at 7.7%. Also, in series [2] (Total (all pemigatinib doses)), the “Dry eye (TEAE)” value is given as 8 (30.8) n (%); the “Dry mouth (TEAE)” value is listed as 9 (34.6) n (%); the “Fatigue TEAE, patients” value is 26.9%; the “Hyperphosphatemia (TEAE)” value is recorded as 19 (73.1) n (%). In series [2] (Total (all pemigatinib doses)), the “Pemigatinib-related TEAEs, patients” value was determined as 88.5%; the “Stomatitis (TEAE)” value is listed as 9 (34.6) n (%); the “TEAEs related” value was found to be 69.2%. In addition, in series [2] (pemigatinib 13.5 mg CD), the “Alopecia TEAE, patients” value was 55.6%; the “Dry mouth TEAE, patients” value stood at 55.6%; the “Hyperphosphatemia TEAE, patients” value turned out to be 55.6%. For the same compound, the “Hyperphosphatemia TEAE, patients” value in series [2] (pemigatinib 13.5 mg ID) is recorded as 78.6%. The “ORR (95% CI)” value in the series with advanced solid tumors (Total (all pemigatinib doses)) is recorded as 26.9%. The “DOR, individual responder” value with advanced solid tumors (pemigatinib 13.5 mg ID, urothelial tract/bladder cancer, FGFR3 p.S249C mutation) turned out to be 50.3 months.
Take pemigatinib + retifanlimab [Pemi/reti]: in series [2] (Total (all pemigatinib doses)), the “Alopecia (TEAE)” value is listed as 6 (33.3) n (%), the “Dehydration (TEAE)” value is recorded as 8 (44.4) n (%), the “Diarrhea (TEAE)” value was 7 (38.9) n (%) and the “Dry mouth (TEAE)” value is recorded as 9 (50.0) n (%). Moreover, in series [2] (Total (all pemigatinib doses)), the “Fatigue (TEAE)” value was 11 (61.1) n (%); the “Hyperphosphatemia (TEAE)” value is reported as 11 (61.1) n (%); the “Hyperphosphatemia TEAE, patients” value was 61.1%; the “Hypomagnesemia (TEAE)” value is reported as 6 (33.3) n (%). In addition, in series [2] (Total (all pemigatinib doses)), the “Pemigatinib-related TEAEs, patients” value was determined as 94.4%; the “Stomatitis (TEAE)” value is reported as 12 (66.7) n (%); the “Stomatitis TEAE, patients” value turned out to be 66.7%; the “TEAEs related” value came to 88.9%. For the same compound, in series [2] (pemigatinib 13.5 mg CD), the “Stomatitis TEAE, patients” value is 77.8%. In the series with advanced solid tumors (Total (all pemigatinib doses)), the “ORR (95% CI)” value is recorded as 11.1%. Further, the “DOR, individual responder” value in the series on advanced solid tumors (pemigatinib 13.5 mg CD, ovarian cancer, no detectable FGF/FGFR alterations) is recorded as 4.2 months. Also, in the series with advanced solid tumors (pemigatinib 13.5 mg CD, urothelial cancer, FGF3/4/19 amplification), the “DOR, individual responder” value is reported as 8.3 months.
In the case of pemigatinib + trastuzumab [Pemi/tras], the “Inhibition of FGFR2α phosphorylation” value at phosphorylated FGFR2α (setting [3]) is given as “exceeded 50%”. For the same compound, in series [2] (pemigatinib 13.5 mg ID), the “Alopecia (TEAE)” value is recorded as 5 (83.3) n (%); the “Alopecia TEAE, patients” value was found to be 83.3%; the “Anemia (TEAE)” value was 2 (33.3) n (%); the “Constipation (TEAE)” value was 2 (33.3) n (%). For the same compound, in series [2] (pemigatinib 13.5 mg ID), the “Cough (TEAE)” value is 4 (66.7) n (%), the “Decreased appetite (TEAE)” value is 3 (50.0) n (%), the “Diarrhea (TEAE)” value is 3 (50.0) n (%) and the “Dry eye (TEAE)” value was 2 (33.3) n (%). Further, in series [2] (pemigatinib 13.5 mg ID), the “Dry mouth (TEAE)” value is given as 4 (66.7) n (%), the “Dyspepsia (TEAE)” value is recorded as 2 (33.3) n (%), the “Dyspnea (TEAE)” value is listed as 2 (33.3) n (%) and the “Epistaxis (TEAE)” value was 2 (33.3) n (%). In series [2] (pemigatinib 13.5 mg ID), the “Fatigue (TEAE)” value was 2 (33.3) n (%); the “Fatigue TEAE, patients” value is given as 33.3%; the “Headache (TEAE)” value is given as 2 (33.3) n (%); the “Hyperphosphatemia (TEAE)” value is 5 (83.3) n (%). For the same compound, in series [2] (pemigatinib 13.5 mg ID), the “Hyperphosphatemia TEAE, patients” value amounted to 83.3%; the “Nausea (TEAE)” value is on record as 2 (33.3) n (%); the “Pemigatinib-related TEAEs, patients” value was 83.3%; the “Pyrexia (TEAE)” value is 2 (33.3) n (%). Moreover, in series [2] (pemigatinib 13.5 mg ID), the “Sinusitis (TEAE)” value was 3 (50.0) n (%); the “Stomatitis (TEAE)” value is 2 (33.3) n (%); the “TEAEs related” value was determined as 50.0%; the “Taste disorder (TEAE)” value was 2 (33.3) n (%). For the same compound, the “Upper respiratory tract infection (TEAE)” value in series [2] (pemigatinib 13.5 mg ID) is 2 (33.3) n (%). Moreover, the “ORR (95% CI)” value in the series on advanced solid tumors (pemigatinib 13.5 mg ID) came to 0%.
